Cl transport mod = modulates chloride dependent transport by human KCC2; Q9H2X9; KCC2 cells, thallium flux FluoZin-2 fluorescence; B-score of Tl+ flux slope (higher = more flux/activation; lower = inhibition) at 10 µM; 190,000 tested, 2.2% active;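 active = thallium flux slope and its plate-corrected score both differing from the plate sample mean at a set confidence after two filtering rounds, in either direction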;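 also: slope of fluorescence scaled to starting intensity during 10 to 20 s after thallium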
Target sequence (Q9H2X9 whole entry, looked up): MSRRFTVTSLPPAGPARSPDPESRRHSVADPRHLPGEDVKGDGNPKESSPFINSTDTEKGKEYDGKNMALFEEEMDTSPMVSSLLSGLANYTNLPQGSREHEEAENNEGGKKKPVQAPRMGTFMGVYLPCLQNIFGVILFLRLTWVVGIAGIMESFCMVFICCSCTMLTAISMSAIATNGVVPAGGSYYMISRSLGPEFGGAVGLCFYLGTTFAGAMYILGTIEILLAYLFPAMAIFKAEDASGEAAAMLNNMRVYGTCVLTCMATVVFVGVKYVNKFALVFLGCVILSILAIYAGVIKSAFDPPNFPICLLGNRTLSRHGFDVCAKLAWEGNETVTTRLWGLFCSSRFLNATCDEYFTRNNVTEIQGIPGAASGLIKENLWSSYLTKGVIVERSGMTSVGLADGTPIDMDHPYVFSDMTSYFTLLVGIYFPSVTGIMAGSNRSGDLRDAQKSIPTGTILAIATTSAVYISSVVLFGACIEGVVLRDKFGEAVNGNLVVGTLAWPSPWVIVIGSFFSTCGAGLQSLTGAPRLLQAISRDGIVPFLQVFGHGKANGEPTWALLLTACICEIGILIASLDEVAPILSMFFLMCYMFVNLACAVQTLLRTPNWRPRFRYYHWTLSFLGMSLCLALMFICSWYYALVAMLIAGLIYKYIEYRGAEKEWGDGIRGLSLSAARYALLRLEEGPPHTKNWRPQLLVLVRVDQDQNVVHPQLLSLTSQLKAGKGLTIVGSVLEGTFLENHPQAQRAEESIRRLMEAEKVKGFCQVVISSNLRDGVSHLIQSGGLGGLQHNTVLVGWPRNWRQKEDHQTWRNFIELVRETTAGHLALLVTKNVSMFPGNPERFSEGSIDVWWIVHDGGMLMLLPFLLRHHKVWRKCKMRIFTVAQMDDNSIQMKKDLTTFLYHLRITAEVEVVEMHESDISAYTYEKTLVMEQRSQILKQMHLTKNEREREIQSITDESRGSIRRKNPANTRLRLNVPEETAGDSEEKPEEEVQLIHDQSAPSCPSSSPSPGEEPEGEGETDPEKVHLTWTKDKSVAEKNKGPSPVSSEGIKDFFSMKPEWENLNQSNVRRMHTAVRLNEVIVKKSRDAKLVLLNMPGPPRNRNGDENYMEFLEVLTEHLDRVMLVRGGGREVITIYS
ROMK primary = human ROMK K+ channel modulation, primary screen; B-score at 10 µM; 130,000 tested, 2% active; AID 1918; Tet-inducible ROMK, thallium flux fluorescence; actives lie on both sides; P48048;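 active = signal ratio slope over the read window, or its plate-corrected B-score, at least 3 SD from the plate mean, either direction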;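 also: B-score of the F/F0 ratio slope over 7 to 12 s after thallium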
Diaph act CS = diaphorase activation or chemical reduction counter-screen | 190,000 tested, 0.005% active | activation factor at 20 µM | Diaphorase/resazurin coupled assay, resorufin fluorescence, 16 min; active compounds read high; 1 = vehicle wells, 0 = NADH-free wells;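 active = diaphorase activity raised at least twofold by the compound at 20 µM; inactive = activation factor below 2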
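System – purified diaphorase enzyme from Clostridium kluyveri · Input – enzyme 0.07 U/mL final · Also added – final NADH 0.114 mM, resazurin 0.1 mM · Measured by – fluorescence of resorufin, 544 nm excitation, 590 nm emission · Timing – 16 min enzyme reaction, ambient temperature · Measure – resorufin increase flagging diaphorase activators or reducers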
WT yeast gro inh = growth inhibition of WT yeast, mitochondrial fusion screen; mitochondrial fusion phenotypic screen, WT strain; inhibition, % at 10 µM; 190,000 tested, 2.1% active; AID 1362; in the data active = inhibition above about 58%; tested in S. cerevisiae
L major viab = reduces viability of Leishmania major promastigotes; resazurin fluorescence viability; inhibition, % at 10 µM; 200,000 tested, 9% active; in the data active = inhibition above about 50%;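 also: promastigotes grown with compound for 44 hours at 28 °C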
Diaph inh CS = counter-screen for diaphorase-based assays: diaphorase inhibitors and chemical oxidizers. AID 1217. inhibition, % at 20 µM. diaphorase resazurin-to-resorufin fluorescence, NADH, 16 min; bacterial (C. kluyveri) enzyme, not human. 190,000 tested, 0.69% active;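 active = primary screen inhibition at 20 µM above a set limit, cut at about 50% in these data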;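 also: plate controls were DMSO with full reaction for no effect and wells lacking NADH for full effect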
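System: Diaphorase enzyme from Clostridium kluyveri | Amount: Enzyme working solution with 0.14 U/mL diaphorase | Benchmarks: No-NADH positive control and DMSO neutral control | Signal: Fluorescence of resorufin formed from resazurin, Ex 544/Em 590 nm | Schedule: 16-min room-temperature incubation before reading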
Active calls of the source: *; . = not tested or not shown. Shown are actives, neighbours in structure and some others; about 12% of the full set was active somewhere.

SMILES	Cl transport mod	ROMK primary	Diaph act CS	WT yeast gro inh	L major viab	Diaph inh CS
COc1ccc(CCNC(=O)CSc2nncs2)cc1	0.64	.	1	-11	59*	0
CCN(CC)S(=O)(=O)c1ccc(N2CCCC2)c(NC(=O)Cc2ccccc2)c1	-0.96	.	.	.	.	.
CCN(CC)CCCNC(=S)N(Cc1ccco1)Cc1cc2cc3c(cc2[nH]c1=O)OCCO3	0.65	.	1	-5	-2	2
C/C(CCC(C)C)=N\NC(=S)NCc1ccccc1	2.7	-0.0046	0.9	60*	39	6
CCOc1ccc(-c2csc(NNC3=NCCCCC3)n2)cc1	-0.76	0.19	1.1	31	17	-9
O=C(CSc1nnc(-c2cccnc2)n1Cc1ccco1)Nc1nc(-c2ccc(F)cc2)cs1	-2.3	0.26	0.8	-4	73*	18
COC(=O)/C(=C\Nc1ccc(Oc2ccc(F)cc2F)nc1)NC(=O)c1ccccc1	-1	.	.	.	.	.
O=C(COc1ccc(S(=O)(=O)NC2CCCCC2)cc1Cl)NCC1CCCO1 (stereo not given)	.	-0.49	0.9	-1	-5	10
COc1ccc(C2=NN(C(=O)c3cccs3)C(c3ccccc3OC)C2)cc1OC (stereo not given)	-0.57	-0.41	0.8	67*	27	16
O=C1[C@H]2[C@H](ON3CCCC[C@H]23)C(=O)N1c1ccc(Cl)cc1	.	-0.11	1	4	-8	3
Cc1ccc(C)c(NS(=O)(=O)c2cc(C(=O)NCc3ccco3)ccc2C)c1	.	-2.1	0.9	-2	100*	9
CCN(CC)S(=O)(=O)c1cc(C(=O)N(C)CC(=O)Nc2ccc(Cl)cc2)ccc1Cl	-0.85	-0.56	0.8	-14	39	21
Cc1csc(NC(=O)CSc2nnc(NC(=O)COc3ccc(Cl)cc3)s2)n1	-0.22	.	1.1	0	46	-8
O=C(/C=C/c1ccccc1)N/C(=C/c1ccccc1)C(=O)NCCCO	0.82	0.26	0.8	9	-1	18
CCOc1ccc(Br)cc1CC(=O)O	-0.016	0.47	.	-10	-2	.
CCCCNC(=O)C(c1ccc(OCC(=O)OC)c(C(=O)OC)c1)N(CCOC)C(=O)CCCCCN1C(=O)NC(c2ccc(-c3ccccc3)cc2)C(C(=O)OCc2ccccc2)=C1C (stereo not given)	-1.8	.	.	.	.	.
CCc1nnc(NC(=O)CCC(=O)N2CCN(C3c4ccccc4-c4ccccc43)CC2)s1	-0.34	1.2	0.8	-3	51*	21
C/C=C/c1ccc(OCc2cc(=O)n3cc(C)ccc3n2)c(OC)c1	0.33	.	.	.	.	.
CS(=O)(=O)N1CCN(c2ccc([N+](=O)[O-])c(SCc3ccco3)c2)CC1	-0.62	0.83	0.4	-17	7	57*
Oc1ccccc1N=Cc1sc2ccccc2c1Cl	0.83	.	0.7	56	57*	26
Cc1cc(S(=O)(=O)NCc2ccccc2)ccc1OCC(=O)NCC1CCCO1 (stereo not given)	-0.58	0.21	0.9	-13	4	5
Cn1nnnc1Sc1ncnc2scc(-c3ccc(F)cc3)c12	-0.22	-0.84	0.9	-7	91*	8
Oc1ccccc1/C=N/Nc1ccnc(SCc2ccccc2)n1	1.7	0.27	0.7	7	96*	27
CC(C)c1ccc(NC(=O)C(=O)C2C(=O)Nc3ccccc32)cc1 (stereo not given)	.	0.25	1.1	6	1	-14
CCc1ccc(Nc2nc(N)nc(CSc3nc4ccccc4s3)n2)cc1	-0.68	.	0.9	72*	3	13
SMILES	Cl transport mod	ROMK primary	Diaph act CS	WT yeast gro inh	L major viab	Diaph inh CS
Cc1ccc(C2NNC(=O)C2NC(=O)c2ccccc2)cc1 (stereo not given)	-0.0081	0.46	0.8	-9	-6	16
Cc1cccc(NC(=S)NCCC(C)C)c1	0.026	0.48	1	33	16	3
COC(=O)c1ccn(C(=O)c2ccc(Cl)cc2)n1	-0.13	0.22	0.9	93*	-1	8
COc1ccc(NS(=O)(=O)c2cccc(N/C(=N\S(=O)(=O)c3ccccc3)c3ccc(F)cc3)c2)cc1	-1.6	.	0.7	-22	76*	27
O=C(Cc1ccc(Cl)cc1)Nc1cccc(S(=O)(=O)Nc2ccccc2F)c1	0.98	-0.94	0.7	-7	69*	25
Cc1ccc2nc(-c3cccc(Br)c3)cc(C(=O)NC3=NCCS3)c2c1	0.0013	-0.017	1.1	32	8	-13
